Columns and labels:
Aeromonas hydrophila [1] = experiment: Antimicrobial activity against Aeromonas hydrophila assessed as susceptible isolate by FDA method; type: functional
In short: (§1)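 Susceptibility categories assigned from tigecycline broth microdilution MICs (CLSI method, 0.03–128 μg/ml) using US FDA or EUCAST breakpoints, as named in each line.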

Aeromonas hydrophila [2] = experiment: Antimicrobial activity against Aeromonas hydrophila assessed as susceptible isolate by EUCAST method; type: functional; in short: as §1
Aeromonas hydrophila [3] = experiment: Antimicrobial activity against Aeromonas hydrophila assessed as intermediate isolate by FDA method; type: functional
In short: (§2)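 Tigecycline MICs for clinical isolates (Taiwan) were determined by broth microdilution over 0.03 to 128 μg/ml. A control strain was included, and its MICs had to fall within the recommended range. Susceptible, intermediate and resistant categories were assigned from the MICs using US FDA and EUCAST breakpoints.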

Aeromonas hydrophila [4] = experiment: Antimicrobial activity against Aeromonas hydrophila assessed as intermediate isolate by EUCAST method; type: functional; in short: as §1
Aeromonas caviae [5] = experiment: Antimicrobial activity against Aeromonas caviae assessed as susceptible isolate by FDA method; type: functional; in short: as §2
Aeromonas caviae [6] = experiment: Antimicrobial activity against Aeromonas caviae assessed as susceptible isolate by EUCAST method; type: functional; in short: as §1
Aeromonas caviae [7] = experiment: Antimicrobial activity against Aeromonas caviae assessed as intermediate isolate by FDA method; type: functional; in short: as §1
Aeromonas caviae [8] = experiment: Antimicrobial activity against Aeromonas caviae assessed as intermediate isolate by EUCAST method; type: functional; in short: as §2
Aeromonas caviae [9] = experiment: Antimicrobial activity against Aeromonas caviae assessed as resistant isolate by FDA method; type: functional; in short: as §2
Aeromonas sobria [10] = experiment: Antimicrobial activity against Aeromonas sobria assessed as susceptible isolate by FDA method; type: functional; in short: as §1
Aeromonas sobria [11] = experiment: Antimicrobial activity against Aeromonas sobria assessed as susceptible isolate by EUCAST method; type: functional; in short: as §1
Aeromonas sobria [12] = experiment: Antimicrobial activity against Aeromonas sobria assessed as intermediate isolate by FDA method; type: functional; in short: as §2
Aeromonas sobria [13] = experiment: Antimicrobial activity against Aeromonas sobria assessed as intermediate isolate by EUCAST method; type: functional; in short: as §1
[14] = Antimicrobial activity against Salmonella serotype Choleraesuis assessed as susceptible isolate by FDA method; type: functional, Salmonella enterica subsp. enterica serovar Choleraesuis; in short: as §2
[15] = Antimicrobial activity against Salmonella serotype Choleraesuis assessed as intermediate isolate by FDA method; type: functional, Salmonella enterica subsp. enterica serovar Choleraesuis; in short: as §2
[16] = Antimicrobial activity against Salmonella serotype Choleraesuis assessed as intermediate isolate by EUCAST method; type: functional, Salmonella enterica subsp. enterica serovar Choleraesuis; in short: as §2
[17] = Antimicrobial activity against Salmonella serotype Choleraesuis assessed as resistant isolate by FDA method; type: functional, Salmonella enterica subsp. enterica serovar Choleraesuis; in short: as §2
[18] = Antimicrobial activity against Salmonella serotype Choleraesuis assessed as resistant isolate by EUCAST method; type: functional, Salmonella enterica subsp. enterica serovar Choleraesuis; in short: as §2
Salmonella typhimurium [19] = experiment: Antimicrobial activity against Salmonella serotype Typhimurium assessed as susceptible isolate by FDA method; type: functional, Salmonella enterica subsp. enterica serovar Typhimurium; in short: as §1
Salmonella typhimurium [20] = experiment: Antimicrobial activity against Salmonella serotype Typhimurium assessed as susceptible isolate by EUCAST method; type: functional, Salmonella enterica subsp. enterica serovar Typhimurium; in short: as §1
Salmonella typhimurium [21] = experiment: Antimicrobial activity against Salmonella serotype Typhimurium assessed as intermediate isolate by FDA method; type: functional, Salmonella enterica subsp. enterica serovar Typhimurium; in short: as §1
Salmonella typhimurium [22] = experiment: Antimicrobial activity against Salmonella serotype Typhimurium assessed as intermediate isolate by EUCAST method; type: functional, Salmonella enterica subsp. enterica serovar Typhimurium; in short: as §1
Salmonella [23] = experiment: Antimicrobial activity against Salmonella serogroup O7 assessed as susceptible isolate by FDA method; type: functional; in short: as §1
Salmonella [24] = experiment: Antimicrobial activity against Salmonella serogroup O7 assessed as susceptible isolate by EUCAST method; type: functional; in short: as §1
Salmonella [25] = experiment: Antimicrobial activity against Salmonella serogroup O7 assessed as intermediate isolate by FDA method; type: functional; in short: as §1
Salmonella [26] = experiment: Antimicrobial activity against Salmonella serogroup O7 assessed as intermediate isolate by EUCAST method; type: functional; in short: as §1
Salmonella [27] = experiment: Antimicrobial activity against Salmonella serogroup O8 assessed as susceptible isolate by FDA method; type: functional; in short: as §1
Salmonella [28] = experiment: Antimicrobial activity against Salmonella serogroup O8 assessed as susceptible isolate by EUCAST method; type: functional; in short: as §1
Salmonella [29] = experiment: Antimicrobial activity against Salmonella serogroup O8 assessed as intermediate isolate by FDA method; type: functional; in short: as §1
Salmonella [30] = experiment: Antimicrobial activity against Salmonella serogroup O8 assessed as intermediate isolate by EUCAST method; type: functional; in short: as §1
Salmonella [31] = experiment: Antimicrobial activity against Salmonella serogroup O9 assessed as susceptible isolate by FDA method; type: functional; in short: as §1
Salmonella [32] = experiment: Antimicrobial activity against Salmonella serogroup O9 assessed as susceptible isolate by EUCAST method; type: functional; in short: as §1
Salmonella [33] = experiment: Antimicrobial activity against Salmonella serogroup O9 assessed as intermediate isolate by FDA method; type: functional; in short: as §1
Salmonella [34] = experiment: Antimicrobial activity against Salmonella serogroup O9 assessed as intermediate isolate by EUCAST method; type: functional; in short: as §2
Vibrio vulnificus [35] = experiment: Antimicrobial activity against Vibrio vulnificus assessed as susceptible isolate by FDA method; type: functional; in short: as §1
Vibrio vulnificus [36] = experiment: Antimicrobial activity against Vibrio vulnificus assessed as susceptible isolate by EUCAST method; type: functional; in short: as §1
Vibrio vulnificus [37] = experiment: Antimicrobial activity against Vibrio vulnificus assessed as intermediate isolate by FDA method; type: functional; in short: as §1
Vibrio vulnificus [38] = experiment: Antimicrobial activity against Vibrio vulnificus assessed as intermediate isolate by EUCAST method; type: functional; in short: as §2
Vibrio parahaemolyticus [39] = experiment: Antimicrobial activity against Vibrio parahaemolyticus assessed as susceptible isolate by FDA method; type: functional; in short: as §1
Vibrio parahaemolyticus [40] = experiment: Antimicrobial activity against Vibrio parahaemolyticus assessed as susceptible isolate by EUCAST method; type: functional; in short: as §1
Vibrio parahaemolyticus [41] = experiment: Antimicrobial activity against Vibrio parahaemolyticus assessed as intermediate isolate by FDA method; type: functional; in short: as §2
Vibrio parahaemolyticus [42] = experiment: Antimicrobial activity against Vibrio parahaemolyticus assessed as intermediate isolate by EUCAST method; type: functional; in short: as §1
Vibrio cholerae [43] = experiment: Antimicrobial activity against Vibrio cholerae non-O1 assessed as susceptible isolate by FDA method; type: functional; in short: as §2
Vibrio cholerae [44] = experiment: Antimicrobial activity against Vibrio cholerae non-O1 assessed as susceptible isolate by EUCAST method; type: functional; in short: as §2
Vibrio cholerae [45] = experiment: Antimicrobial activity against Vibrio cholerae non-O1 assessed as intermediate isolate by FDA method; type: functional; in short: as §2
Vibrio cholerae [46] = experiment: Antimicrobial activity against Vibrio cholerae non-O1 assessed as intermediate isolate by EUCAST method; type: functional; in short: as §2
Vibrio cholerae [47] = experiment: Antimicrobial activity against Vibrio cholerae non-O1 assessed as resistant isolate by FDA method; type: functional; in short: as §2
Vibrio cholerae [48] = experiment: Antimicrobial activity against Vibrio cholerae non-O1 assessed as resistant isolate by EUCAST method; type: functional; in short: as §2
Salmonella [49] = experiment: Antimicrobial activity against Salmonella serogroup O8 assessed as susceptibility level by disk diffusion method; type: functional
In short: (§3)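 Cefotaxime and ciprofloxacin susceptibility taken from routine clinical laboratory reports; disk diffusion per CLSI guidelines.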

Salmonella [50] = experiment: Antimicrobial activity against Salmonella serogroup O9 assessed as susceptibility level by disk diffusion method; type: functional; in short: as §3
Aeromonas hydrophila [51] = experiment: Antimicrobial activity against Aeromonas hydrophila assessed as susceptibility level by disk diffusion method; type: functional; in short: as §3
Aeromonas caviae [52] = experiment: Antimicrobial activity against Aeromonas caviae assessed as susceptibility level by disk diffusion method; type: functional; in short: as §3
Aeromonas sobria [53] = experiment: Antimicrobial activity against Aeromonas sobria assessed as susceptibility level by disk diffusion method; type: functional; in short: as §3
Salmonella enterica = experiment: Antimicrobial activity against Salmonella serotype Choleraesuis assessed as susceptibility level by disk diffusion method; type: functional
In short: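 Cefotaxime and ciprofloxacin susceptibility was taken from routine laboratory reports. These were generated by disk diffusion according to CLSI guidelines.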

Salmonella [54] = experiment: Antimicrobial activity against Salmonella serogroup O7 assessed as susceptibility level by disk diffusion method; type: functional; in short: as §3

CN(C)c1cc(NC(=O)CNC(C)(C)C)c(O)c2c1C[C@H]1C[C@H]3[C@H](N(C)C)C(O)=C(C(N)=O)C(=O)[C@@]3(O)C(O)=C1C2=O [TIGECYCLINE]
Activity (Aeromonas hydrophila [1]): 100% | Activity (Aeromonas hydrophila [2]): 98.8% | Activity (Aeromonas hydrophila [3]): 0% | Activity (Aeromonas hydrophila [4]): 1.2% | Activity (Aeromonas caviae [5]): 98.4% | Activity (Aeromonas caviae [6]): 96.8% | Activity (Aeromonas caviae [7]): 1.6% | Activity (Aeromonas caviae [8]): 1.6% | Activity (Aeromonas caviae [9]): 0% | Activity (Aeromonas sobria [10]): 100% | Activity (Aeromonas sobria [11]): 100% | Activity (Aeromonas sobria [12]): 0% | Activity (Aeromonas sobria [13]): 0% | Activity [14]: 100% | Activity [15]: 0% | Activity [16]: 1.6% | Activity [17]: 0% | Activity [18]: 0% | Activity (Salmonella typhimurium [19]): 100% | Activity (Salmonella typhimurium [20]): 98.4% | Activity (Salmonella typhimurium [21]): 0% | Activity (Salmonella typhimurium [22]): 1.6% | Activity (Salmonella [23]): 100% | Activity (Salmonella [24]): 100% | Activity (Salmonella [25]): 0% | Activity (Salmonella [26]): 0% | Activity (Salmonella [27]): 100% | Activity (Salmonella [28]): 100% | Activity (Salmonella [29]): 0% | Activity (Salmonella [30]): 0% | Activity (Salmonella [31]): 100% | Activity (Salmonella [32]): 100% | Activity (Salmonella [33]): 0% | Activity (Salmonella [34]): 0% | Activity (Vibrio vulnificus [35]): 100% | Activity (Vibrio vulnificus [36]): 100% | Activity (Vibrio vulnificus [37]): 0% | Activity (Vibrio vulnificus [38]): 0% | Activity (Vibrio parahaemolyticus [39]): 100% | Activity (Vibrio parahaemolyticus [40]): 100% | Activity (Vibrio parahaemolyticus [41]): 0% | Activity (Vibrio parahaemolyticus [42]): 0% | Activity (Vibrio cholerae [43]): 100% | Activity (Vibrio cholerae [44]): 100% | Activity (Vibrio cholerae [45]): 0% | Activity (Vibrio cholerae [46]): 0% | Activity (Vibrio cholerae [47]): 0% | Activity (Vibrio cholerae [48]): 0%

O=C(O)c1cn(C2CC2)c2cc(N3CCNCC3)c(F)cc2c1=O [CIPROFLOXACIN]
Activity (Salmonella [49]): 57% | Activity (Salmonella [50]): 96% | Activity (Aeromonas hydrophila [51]): 90% | Activity (Aeromonas caviae [52]): 86% | Activity (Aeromonas sobria [53]): 93% | Activity (Salmonella enterica): 22% | Activity (Salmonella [54]): 77%

Reference: ChEMBL document CHEMBL1629548, “In vitro activities of tigecycline against clinical isolates of Aeromonas, Vibrio, and Salmonella species in Taiwan” (2008)
